# Measurements: ChEMBL document CHEMBL4373668, “Bivalent AMPA receptor positive allosteric modulators of the bis(pyrimidine) series” (Medchemcomm, 2019)
# Columns and labels:
# [1] = target: T1, Glutamate receptor ionotropic, AMPA (Rattus norvegicus) (UniProt P19491+P19492+P19493+P19490); assay: Positive allosteric modulation of rat Purkinje neuron AMPA receptor assessed as change in kainate-induced current at 10^-12 M measured for 2 mins by patch clamp assay (rvb = 100%)
# How it was run: (§1)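 Purkinje neurons were freshly isolated from the cerebellum of 12–16-day-old rat pups by protease/collagenase digestion at 34°C under O₂. Whole-cell patch clamp was used, with compounds given by fast perfusion in extracellular saline at pH 7.32. Kainic acid (20 µM) was applied three times per concentration, 2 min apart, with a 3-min washout between concentrations. Current amplitude was normalized to the KA control (100%), using 4–7 neurons per concentration.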
# [2] = target: T1, Glutamate receptor ionotropic, AMPA (Rattus norvegicus); assay: Positive allosteric modulation of rat Purkinje neuron AMPA receptor assessed as change in kainate-induced current at 10^-11 M measured for 2 mins by patch clamp assay (rvb = 100%); how it was run: as §1
# [3] = target: T1, Glutamate receptor ionotropic, AMPA (Rattus norvegicus); assay: Positive allosteric modulation of rat Purkinje neuron AMPA receptor assessed as change in kainate-induced current at 10^-10 M measured for 2 mins by patch clamp assay (rvb = 100%); how it was run: as §1
# [4] = target: T1, Glutamate receptor ionotropic, AMPA (Rattus norvegicus); assay: Positive allosteric modulation of rat Purkinje neuron AMPA receptor assessed as change in kainate-induced current at 10^-9 M measured for 2 mins by patch clamp assay (rvb = 100%); how it was run: as §1
# [5] = target: T1, Glutamate receptor ionotropic, AMPA (Rattus norvegicus); assay: Positive allosteric modulation of rat Purkinje neuron AMPA receptor assessed as change in kainate-induced current at 10^-8 M measured for 2 mins by patch clamp assay (rvb = 100%); how it was run: as §1
# [6] = target: T1, Glutamate receptor ionotropic, AMPA (Rattus norvegicus); assay: Positive allosteric modulation of rat Purkinje neuron AMPA receptor assessed as change in kainate-induced current at 10^-7 M measured for 2 mins by patch clamp assay (rvb = 100%); how it was run: as §1
# [7] = target: T1, Glutamate receptor ionotropic, AMPA (Rattus norvegicus); assay: Positive allosteric modulation of rat Purkinje neuron AMPA receptor assessed as change in kainate-induced current at 10^-6 M measured for 2 mins by patch clamp assay (rvb = 100%); how it was run: as §1
# [8] = target: T1, Glutamate receptor ionotropic, AMPA (Rattus norvegicus); assay: Positive allosteric modulation of rat Purkinje neuron AMPA receptor assessed as change in kainate-induced current at 10^-5 M measured for 2 mins by patch clamp assay (rvb = 100%)
# [9] = target: T1, Glutamate receptor ionotropic, AMPA (Rattus norvegicus); assay: Positive allosteric modulation of rat Purkinje neuron AMPA receptor assessed as change in kainate-induced current at 3 x 10^-5 M measured for 2 mins by patch clamp assay (rvb = 100%)
Activity [1] [%],Activity [2] [%],Activity [3] [%],Activity [4] [%],Activity [5] [%],Activity [6] [%],Activity [7] [%],Activity [8] [%],Activity [9] [%],SMILES
100,84,72,82,92,98,–,–,–,CC(C)c1nc2c(c(Oc3ccc(Oc4nc(C(C)C)nc5c4CCCC5)cc3)n1)CCCC2
108,132,143,170,123,85,78,–,–,Cc1nc2c(c(Oc3ccc(Oc4nc(C)nc5c4CCCC5)cc3)n1)CCCC2
100,117,126,155,128,100,–,–,–,CCc1nc2c(c(Oc3ccc(Oc4nc(CC)nc5c4CCCC5)cc3)n1)CCCC2
–,100,100,95,96,97,96,–,–,c1cc(Oc2nc(C3CC3)nc3c2CCCC3)ccc1Oc1nc(C2CC2)nc2c1CCCC2
–,100,108,120,125,133,145,–,–,CC(C)(C)c1nc2c(c(Oc3ccc(Oc4nc(C(C)(C)C)nc5c4CCCC5)cc3)n1)CCCC2
–,–,–,–,–,100,145,235,560,NS(=O)(=O)c1cc2c(cc1Cl)NC(C1CC3C=CC1C3)NS2(=O)=O (stereo not given)
